Experimental data taken from ChEMBL document CHEMBL1132148, “Synthesis and biological activity of (hydroxymethyl)- and (diethylaminomethyl)benzopsoralens” (J Med Chem, 1999).
Active and inactive are the calls of the source. No cut-off for these calls is given here.

How the values were obtained:
[1] = species: Cavia porcellus; experiment: Phototoxicity on guinea pig skin was calculated at concentration of 30 uM.cm-2 and UVA light dose 20 kJ.me-2.-- indicates no erythemia.; format: functional, organism-based
Procedure, shortened: (§1)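 Depilated albino guinea pigs (outbred Dunkin-Hartley) received test compounds topically as 4.5 mM methanol solutions and were then exposed to UVA. The read-out was erythema scoring.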

[2] = The IC50-UVA is the dose of UVA light which in the presence of fixed drug concentration (20 uM) is necessary to induce a 50% inhibition of DNA synthesis by incubation at the ground state by keeping mammalian cells in the dark.; format: functional
Procedure, shortened: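 Ehrlich cells (Lettré strain) at 2 × 10^7 cells·mL-1 in PBS were irradiated with increasing UVA doses in the presence of 20 μM compound, with final DMSO ≤0.5%. Then 10^6 cells were labelled with 40 kBq·mL-1 [3H]thymidine for 30 min at 37 °C. Incorporation is given as % of untreated control, and IC50-UVA is the UVA dose (kJ·m-2) giving 50% inhibition.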

[3] = The IC50-dark is the drug concentration necessary to induce a 50% inhibition of DNA synthesis by incubation at the ground state by keeping mammalian cells in the dark.; format: functional
Procedure, shortened: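 Ehrlich cells (Lettré strain) in PBS received compound at room temperature without irradiation, with final DMSO ≤0.5%. They were then held 30 min at 37 °C in the dark with 40 kBq·mL-1 [3H]thymidine. DNA-incorporated radioactivity is expressed as % of untreated controls, and IC50 is the concentration giving 50% inhibition.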

[4] = The IC50-dark is the drug concentration necessary to induce a 50% inhibition of clonal growth by incubation at the ground state by keeping mammalian cells in the dark.; format: functional
Procedure, shortened: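 HeLa cells seeded at 1.5–2 × 10^5 were exposed after 24 h to compound in serum-containing growth medium for 3 h at 37 °C under 5% CO2, in the dark and without UVA. Controls had 0.5% DMSO. Afterwards 200 cells were replated and grown 7 days, and colonies of ≥50 cells were counted. IC50 is the concentration halving clonal efficiency.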

[5] = The IC50-UVA is the dose of UVA light which in the presence of fixed drug concentration (20 uM) is necessary to induce a 50% inhibition of clonal growth by incubation at the ground state by keeping mammalian cells in the dark; format: functional
Procedure, shortened: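 HeLa cells were grown in F-12 Ham with 5% FCS at 37 °C under 5% CO2, seeded at 1.5–2 × 10^5 and given 20 μM compound after 24 h. Cells had 15 min of dark uptake, then increasing UVA doses. Afterwards 200 cells were replated in 10% FCS medium for 7 days and colonies of ≥50 cells were counted. Clonal efficiency is colonies over cells seeded. IC50-UVA is the UVA dose giving 50% inhibition.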

[6] = species: Cavia porcellus; experiment: Phototoxicity on guinea pig skin was calculated at concentration of 2 uM.cm-2 and UVA light dose 5 kJ.me-2.-- indicates no erythemia; format: functional, organism-based; procedure, shortened: as §1
[7] = species: Cavia porcellus; experiment: Phototoxicity on guinea pig skin was calculated at concentration of 30 uM.cm-2 and UVA light dose 5 kJ.me-2. ++++ medium erythemia; format: functional, organism-based; details: in the assay text read “strong erythema with edema” for “medium erythemia”; procedure, shortened: as §1
[8] = species: Cavia porcellus; experiment: Phototoxicity on guinea pig skin was calculated at concentration of 4 uM.cm-2 and UVA light dose 5 kJ.me-2.+-- barely erythemia; format: functional, organism-based; procedure, shortened: as §1

| IC50 [2] [kJ m**-2] | IC50 [3] [µM] | SMILES | Intensity of erythemia [1] | IC50 [4] [µM] | IC50 [5] [kJ m**-2] | Intensity of erythemia [6] | Intensity of erythemia [7] | Intensity of erythemia [8] |
| --- | --- | --- | --- | --- | --- | --- | --- | --- |
| 8.3 | 10.9 | O=c1ccc2c(CO)c3c(cc2o1)oc1ccccc13 | no erythemia | 25 | 0.23 |  |  |  |
| 16.8 | > 30 | O=c1oc2cc3oc4ccccc4c3cc2cc1CO | no erythemia | > 30 | 1.06 |  |  |  |
| 3.59 | > 30 | COc1c2occc2cc2ccc(=O)oc12 [METHOXSALEN] |  | > 30 | 1.23 | inactive | Active | Partially active |
| 2.22 | > 30 | CCN(CC)Cc1ccc2c(c1)oc1cc3oc(=O)cc(C)c3cc12 | no erythemia | > 30 | 1.83 |  |  |  |
| 0.97 | 3 | O=c1ccc2cc3c(oc4ccccc43)c(CO)c2o1 | no erythemia | 6.8 | 0.19 |  |  |  |
| > 30 | > 30 | CCN(CC)Cc1c2ccc(=O)oc2cc2oc3ccccc3c12 | no erythemia | > 30 | > 30 |  |  |  |
| 0.67 | 0.94 | O=c1cc(CO)c2cc3c(cc2o1)oc1ccccc13 | no erythemia | 3.8 | 0.11 |  |  |  |
| 9.3 | 10.7 | CCN(CC)Cc1c2oc(=O)ccc2cc2c1oc1ccccc12 | no erythemia | 10.7 | 0.65 |  |  |  |
| 0.48 | > 30 | Cc1cc(=O)oc2cc3oc4cc(CO)ccc4c3cc12 | no erythemia | > 30 | 0.16 |  |  |  |
| > 30 | > 30 | CCN(CC)Cc1cc2cc3c(cc2oc1=O)oc1ccccc13 | no erythemia | > 30 | > 30 |  |  |  |
